Active and inactive are the calls of the source. The calls are words filed in the database; no cut-off is given here.
Key:
[1] = target: T1, Aromatase (Homo sapiens, UniProt P11511); assay: Inhibition of aromatase in human H295R cells using [1beta-3H(N)]-androst-4-ene-3,17-dione as substrate assessed as residual activity at 1 uM after 24 hrs by tritiated water release assay
T1 sequence (P11511 whole entry): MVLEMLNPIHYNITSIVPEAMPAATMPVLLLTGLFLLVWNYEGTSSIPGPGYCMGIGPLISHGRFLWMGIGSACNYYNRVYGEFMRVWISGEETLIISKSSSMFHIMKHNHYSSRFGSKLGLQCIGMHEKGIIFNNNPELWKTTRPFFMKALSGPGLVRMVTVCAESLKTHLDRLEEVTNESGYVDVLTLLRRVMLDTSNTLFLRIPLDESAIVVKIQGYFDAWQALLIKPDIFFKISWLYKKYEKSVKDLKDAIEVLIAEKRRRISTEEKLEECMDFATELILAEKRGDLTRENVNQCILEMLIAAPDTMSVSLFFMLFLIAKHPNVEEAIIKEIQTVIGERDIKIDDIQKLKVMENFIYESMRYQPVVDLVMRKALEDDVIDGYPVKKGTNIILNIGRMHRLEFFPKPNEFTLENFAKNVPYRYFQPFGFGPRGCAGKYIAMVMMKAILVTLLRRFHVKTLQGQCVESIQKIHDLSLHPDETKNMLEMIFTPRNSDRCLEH

[2] = target: T1, Aromatase; assay: Inhibition of aromatase (unknown origin) using 7-methoxy-4-trifluoromethylcoumarin as substrate after 30 mins by fluorimetric analysis
Procedure, shortened: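 Recombinant CYP19 from a high-throughput screening kit, with 7-methoxy-4-trifluoromethylcoumarin as substrate. Enzyme/substrate mix was then added for 30 min at 37 °C before stop reagent. Fluorescence read at λex 410 / λem 530 nm. IC50 given as mean ± SEM of three independent experiments run in duplicate.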

[3] = target: T1, Aromatase; assay: Inhibition of CYP19 in human H295R cells using [1beta-3H(N)]-androst-4-ene-3,17-dione at 10 uM after 24 hrs by tritiated water release assay; type: cell-based
Procedure, shortened: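 Cells were then incubated 2 h with 0.5 µM [1β-3H(N)]-androst-4-ene-3,17-dione. Read-out is tritiated water release, expressed as % of untreated cells. Means ± SEM of two independent experiments, each in triplicate.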

[4] = target: T1, Aromatase; assay: Activation of aromatase in human H295R cells using [1beta-3H(N)]-androst-4-ene-3,17-dione as substrate at 0.1 uM after 24 hrs by tritiated water release assay
[5] = tested on: HT-29; assay: Growth inhibition of non-estrogen-sensitive human HT-29 cells after 72 hrs by MTT assay; type: functional; settings: HT-29, 72 h
Procedure, shortened: (§1)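 Cells were seeded at 8x10^3 per well and left 18 h at 37 °C, 5% CO2, then exposed 72 h to compound at several concentrations from 10 mM DMSO stocks (final DMSO ≤0.25%). Jurkat, RS4;11 and SEM were grown in RPMI-1640; H295R in DMEM-F12 with 2% FBS plus insulin-transferrin-selenium. Viability read by MTT.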

[6] = tested on: MCF7; assay: Cell cycle arrest in estrogen-sensitive human MCF7 cells assessed as increase of accumulation at G2/M phase at 6 to 50 uM after 24 hrs using propidium iodide staining by flow cytometry; type: functional, cell-based
[7] = tested on: IGROV-1; assay: Growth inhibition of estrogen-sensitive human IGROV1 cells after 72 hrs by MTT assay; type: functional; settings: IGROV-1, 72 h
Procedure, shortened: as §1

[8] = tested on: MCF7; assay: Cell cycle arrest in estrogen-sensitive human MCF7 cells assessed as decrease of accumulation at G1 and S phase at 6 to 50 uM after 24 hrs using propidium iodide staining by flow cytometry; type: functional, cell-based
[9] = target: T2, Steroid 17-alpha-hydroxylase/17,20 lyase (Homo sapiens, UniProt P05093); assay: Inhibition of human CYP17 expressed in Escherichia coli using progesterone as substrate NADPH as cofactor
T2 sequence (P05093 whole entry): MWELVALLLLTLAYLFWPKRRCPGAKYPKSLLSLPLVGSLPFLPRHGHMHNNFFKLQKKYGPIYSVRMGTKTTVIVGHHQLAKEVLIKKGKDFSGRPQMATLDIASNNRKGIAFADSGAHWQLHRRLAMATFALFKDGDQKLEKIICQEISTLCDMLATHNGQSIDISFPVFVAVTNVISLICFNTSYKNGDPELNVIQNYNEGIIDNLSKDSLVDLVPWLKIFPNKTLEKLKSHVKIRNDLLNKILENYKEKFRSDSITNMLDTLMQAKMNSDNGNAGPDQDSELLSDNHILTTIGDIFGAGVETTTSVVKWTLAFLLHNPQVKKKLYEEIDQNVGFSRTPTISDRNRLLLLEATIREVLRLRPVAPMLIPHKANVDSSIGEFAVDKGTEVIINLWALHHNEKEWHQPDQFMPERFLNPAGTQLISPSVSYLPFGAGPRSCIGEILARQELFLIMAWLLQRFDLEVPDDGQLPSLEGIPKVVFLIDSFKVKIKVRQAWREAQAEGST
Procedure, shortened: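 Cell-free assay using the 50000g sediment of E. coli coexpressing human CYP17 and cytochrome P450 reductase, with progesterone substrate and NADPH cofactor. IC50 given as mean ± SEM of three independent experiments run in duplicate.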

[10] = tested on: HeLa; assay: Cell cycle arrest in non-estrogen-sensitive human HeLa cells assessed as increase of accumulation at G2/M phase at 6 to 50 uM after 24 hrs using propidium iodide staining by flow cytometry; type: functional, cell-based
[11] = tested on: NCI-H295R; assay: Growth inhibition of estrogen-sensitive human NCI-H295R cells after 72 hrs by MTT assay; type: functional
Procedure, shortened: as §1

[12] = tested on: OVCAR-3; assay: Growth inhibition of estrogen-sensitive human OVCAR3 cells after 72 hrs by MTT assay; type: functional; settings: OVCAR-3, 72 h
Procedure, shortened: as §1

[13] = tested on: HeLa; assay: Growth inhibition of non-estrogen-sensitive human HeLa cells after 72 hrs by MTT assay; type: functional
Procedure, shortened: as §1

[14] = tested on: MCF7; assay: Growth inhibition of estrogen-sensitive human MCF7 cells after 72 hrs by MTT assay; type: functional; settings: MCF7, 72 h
Procedure, shortened: as §1

[15] = tested on: HeLa; assay: Cell cycle arrest in non-estrogen-sensitive human HeLa cells assessed as decrease of accumulation at G1 and S phase at 6 to 50 uM after 24 hrs using propidium iodide staining by flow cytometry; type: functional, cell-based
[16] = tested on: Jurkat; assay: Growth inhibition of non-estrogen-sensitive human Jurkat cells after 72 hrs by MTT assay; type: functional
Procedure, shortened: as §1

[17] = Growth inhibition of non-estrogen-sensitive human SEM cells after 72 hrs by MTT assay; type: functional
Procedure, shortened: as §1

[18] = target: T1, Aromatase; assay: Inhibition of aromatase in human H295R cells using [1beta-3H(N)]-androst-4-ene-3,17-dione as substrate assessed as residual activity at 10 uM after 24 hrs by tritiated water release assay
[19] = Growth inhibition of non-estrogen-sensitive human RS4:11 cells after 72 hrs by MTT assay; type: functional; settings: RS4-11, 72 h
Procedure, shortened: as §1

[20] = target: T3, Cytochrome P450 11B1, mitochondrial (Homo sapiens, UniProt P15538); assay: Inhibition of human CYP11B1 using [1,2-3H]-11-deoxycorticosterone as substrate
T3 sequence (P15538 whole entry): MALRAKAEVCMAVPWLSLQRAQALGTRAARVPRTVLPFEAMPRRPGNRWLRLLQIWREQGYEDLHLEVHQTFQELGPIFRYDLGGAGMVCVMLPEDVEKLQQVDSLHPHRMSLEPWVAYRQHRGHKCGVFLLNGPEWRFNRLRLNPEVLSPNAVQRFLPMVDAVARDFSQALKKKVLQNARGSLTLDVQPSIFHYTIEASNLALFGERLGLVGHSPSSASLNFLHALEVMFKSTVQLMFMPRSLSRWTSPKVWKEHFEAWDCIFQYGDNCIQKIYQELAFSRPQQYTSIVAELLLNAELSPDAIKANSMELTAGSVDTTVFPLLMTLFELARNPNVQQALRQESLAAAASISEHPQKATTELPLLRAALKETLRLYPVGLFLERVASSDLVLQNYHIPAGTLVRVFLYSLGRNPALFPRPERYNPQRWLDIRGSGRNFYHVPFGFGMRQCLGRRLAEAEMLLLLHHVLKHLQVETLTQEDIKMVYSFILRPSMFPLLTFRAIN
Procedure, shortened: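 Hamster fibroblast V79MZh cells expressing human CYP11B1 were incubated with [1,2-3H]-11-deoxycorticosterone substrate and inhibitor at several concentrations. IC50 given as mean ± SEM of three independent experiments run in duplicate.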

[21] = target: T1, Aromatase; assay: Inhibition of aromatase (unknown origin) using 7-methoxy-4-trifluoromethylcoumarin as substrate at 10 uM after 30 mins by fluorimetric analysis; settings: 0.5 h
[22] = target: T1, Aromatase; assay: Inhibition of aromatase in human H295R cells using [1beta-3H(N)]-androst-4-ene-3,17-dione as substrate at 10 uM after 24 hrs by tritiated water release assay
[23] = tested on: MCF7; assay: Cell cycle arrest in estrogen-sensitive human MCF7 cells assessed as increase of accumulation at G1 phase after 24 hrs using propidium iodide staining by flow cytometry; type: functional, cell-based
[24] = tested on: HeLa; assay: Cell cycle arrest in non-estrogen-sensitive human HeLa cells at 6 to 50 uM after 24 hrs using propidium iodide staining by flow cytometry; type: functional, cell-based
[25] = tested on: MCF7; assay: Cell cycle arrest in estrogen-sensitive human MCF7 cells assessed as decrease of accumulation at S phase at 6 to 50 uM after 24 hrs using propidium iodide staining by flow cytometry; type: functional, cell-based

| Compound | IC50 [2] [µM] | inhibition (INH) [3] | Activity [4] | GI50 [5] [µM] | IC50 [9] [µM] | GI50 [11] [µM] | GI50 [12] [µM] | GI50 [13] [µM] | GI50 [14] [µM] | GI50 [16] [µM] | IC50 [20] [µM] | GI50 [7] [µM] | GI50 [17] [µM] | GI50 [19] [µM] | further results |
| --- | --- | --- | --- | --- | --- | --- | --- | --- | --- | --- | --- | --- | --- | --- | --- |
| COc1ccc(-c2cc(C(=O)O)c3ccc4[nH]ccc4c3n2)cc1 | > 10 | Not Active |  |  |  |  |  |  |  |  |  |  |  |  | activity at 1 µM [1]: 10.6% |
| Cc1cc(C(=O)O)c2ccc3[nH]ccc3c2n1 | > 10 | Not Active | Active |  |  |  |  |  |  |  |  |  |  |  |  |
| CCOC(=O)c1cc(-c2ccc(OC)cc2)nc2c1ccc1[nH]ccc12 | > 10 | Active |  | 1.9 |  |  |  |  |  |  |  |  |  |  |  |
| OCc1cc(-c2ccccc2)nc2c1ccc1[nH]ccc12 | 2.11 |  |  |  |  |  |  |  |  |  |  |  |  |  | inhibition at 10 µM [22]: 40% |
| CCn1ccc2c3c(C(=O)O)cc(-c4ccccc4)nc3ccc21 | 1.47 | Not Active |  |  |  |  |  |  |  |  |  |  |  |  |  |
| CCOC(=O)c1cc(-c2ccccc2)nc2c1ccc1c2ccn1CC | > 10 | Not Active |  | 4.3 |  |  |  |  | 18.5 |  |  |  | 13 |  |  |

The next compounds have a lower IC50 [2] than those just listed; values first:

| IC50 [2] [µM] | inhibition (INH) [3] | Activity [4] | GI50 [5] [µM] | IC50 [9] [µM] | GI50 [11] [µM] | GI50 [12] [µM] | GI50 [13] [µM] | GI50 [14] [µM] | GI50 [16] [µM] | IC50 [20] [µM] | Compound | GI50 [7] [µM] | GI50 [17] [µM] | GI50 [19] [µM] | further results |
| --- | --- | --- | --- | --- | --- | --- | --- | --- | --- | --- | --- | --- | --- | --- | --- |
| 0.0133 |  |  | 29.5 | > 5 | 75.3 | 13.6 | 59.8 | 23 | 65.8 | 1.48 | CCn1ccc2c3c(Cn4cncn4)cc(-c4ccccc4)nc3ccc21 | 54.3 | 5.5 | 2.7 | Activity [6]: Active; Activity [8]: Active; Activity [10]: Active; Activity [15]: Active; activity at 10 µM [18]: 50.9% |
| 0.0053 |  | Active | 6.5 | 0.48 | 19 | 17.5 | 19.5 | 3.8 | 16.7 | 0.25 | CCn1ccc2c3nc(-c4ccccc4)cc(Cn4ccnc4)c3ccc21 | 18.9 | 31.2 | 19.2 | inhibition (INH) [21]: Active |
| 0.0114 | Not Active | Active | 13.5 | 0.919 | 36.5 | 16.9 | 21.2 | 23.3 | 27 | 0.23 | c1ccc(-c2cc(Cn3ccnc3)c3ccc4[nH]ccc4c3n2)cc1 | 23.6 | 17 | 29.6 | Activity [23]: Dose-dependent effect; Activity [24]: inactive; Activity [25]: Active |

Source: ChEMBL document CHEMBL2440047, “Design, synthesis, and structure-activity relationships of azolylmethylpyrroloquinolines as nonsteroidal aromatase inhibitors” (J Med Chem, 2013)
